Source: ChEMBL document CHEMBL5137075, “Discovery of a First-in-Class Degrader for Nuclear Receptor Binding SET Domain Protein 2 (NSD2) and Ikaros/Aiolos” (J Med Chem, 2022)
Calls of active or inactive are those of the source. The rule behind the calls is not given here.

Legend:
[1] = biological target: T1, Protein cereblon/Histone-lysine N-methyltransferase NSD2 (Homo sapiens, UniProt O96028+Q96SW2); assay: Protac activity at CRBN E3 ligase/ NSD2 PWWP1 domain (208 to 369 residues) in HEK293FT cells assessed as induction of NSD2 degradation at 2.5 to 10 uM incubated for 48 hrs by Western blot analysis; assay type: cell-based; conditions: dose 2.5-10 µM
Procedure, shortened: (§1)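 293FT cells (DMEM, 10% FBS) were treated with DMSO or compound at the indicated concentrations for 48 h. NSD2 was detected by Western blot of NP-40 lysates with GAPDH as loading control. Blots are representative of at least two independent experiments.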

[2] = biological target: T1, Protein cereblon/Histone-lysine N-methyltransferase NSD2; assay: Protac activity at CRBN/NSD2 PWWP1 domain (208 to 369 residues) in wild type HEK293FT cells assessed as induction of NSD2 degradation at 0.5 to 10 uM incubated for 48 hrs by Western blot analysis; assay type: cell-based; conditions: dose 0.5-10 µM
Procedure, shortened: (§2)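 Wild-type 293FT cells, alongside a CRISPR-Cas9 CRBN-knockout 293FT line, were treated across a concentration range for 48 h. NSD2, IKZF3 and CRBN were immunoblotted with GAPDH as loading control, representative of at least two independent experiments.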

[3] = biological target: T1, Protein cereblon/Histone-lysine N-methyltransferase NSD2; assay: Protac activity at CRBN E3 ligase/ NSD2 PWWP1 domain (208 to 369 residues) in HEK293FT cells assessed as induction of NSD2 degradation by measuring maximal efficacy at 0.5 to 10 uM incubated for 48 hrs by Western blot analysis relative to control; assay type: cell-based; conditions: dose 0.5-10 µM
Procedure, shortened: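 293FT cells were exposed to 0.5–10 μM for 48 h. NSD2 was immunoblotted with GAPDH as loading control and band intensity quantified by densitometry to derive DC50 and Dmax. Results are mean ± SD of two independent experiments.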

[4] = biological target: T2, Protein cereblon/Zinc finger protein Aiolos (Homo sapiens) (UniProt Q96SW2+Q9UKT9); assay: Protac activity at CRBN/IKZF3 in human NCI-H929 cells assessed as induction of IKZF3 degradation at 2.5 uM incubated for 72 hrs by Western blot analysis; assay type: cell-based
Procedure, shortened: (§3)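 KMS11 or H929 myeloma cells were treated with DMSO or 2.5 μM for 72 h. IKZF1 and IKZF3 were measured by Western blot with GAPDH as loading control, representative of two independent experiments.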

[5] = biological target: T3, Cereblon/Ikaros (Homo sapiens) (UniProt Q96SW2+Q13422); assay: Protac activity at CRBN/IKZF1 in human KMS-11 cells assessed as induction of IKZF1 degradation at 2.5 uM incubated for 72 hrs by Western blot analysis; assay type: cell-based; procedure, shortened: as §3
[6] = biological target: T4, Histone-lysine N-methyltransferase NSD2 (Homo sapiens, UniProt O96028); assay: Binding affinity to N-terminal GST-tagged human NSD2 PWWP1 domain (208 to 369 residues) expressed in Escherichia coli […] (DE3) cells assessed as dissociation constant by isothermal titration calorimetry assay
T4 sequence (O96028 whole entry): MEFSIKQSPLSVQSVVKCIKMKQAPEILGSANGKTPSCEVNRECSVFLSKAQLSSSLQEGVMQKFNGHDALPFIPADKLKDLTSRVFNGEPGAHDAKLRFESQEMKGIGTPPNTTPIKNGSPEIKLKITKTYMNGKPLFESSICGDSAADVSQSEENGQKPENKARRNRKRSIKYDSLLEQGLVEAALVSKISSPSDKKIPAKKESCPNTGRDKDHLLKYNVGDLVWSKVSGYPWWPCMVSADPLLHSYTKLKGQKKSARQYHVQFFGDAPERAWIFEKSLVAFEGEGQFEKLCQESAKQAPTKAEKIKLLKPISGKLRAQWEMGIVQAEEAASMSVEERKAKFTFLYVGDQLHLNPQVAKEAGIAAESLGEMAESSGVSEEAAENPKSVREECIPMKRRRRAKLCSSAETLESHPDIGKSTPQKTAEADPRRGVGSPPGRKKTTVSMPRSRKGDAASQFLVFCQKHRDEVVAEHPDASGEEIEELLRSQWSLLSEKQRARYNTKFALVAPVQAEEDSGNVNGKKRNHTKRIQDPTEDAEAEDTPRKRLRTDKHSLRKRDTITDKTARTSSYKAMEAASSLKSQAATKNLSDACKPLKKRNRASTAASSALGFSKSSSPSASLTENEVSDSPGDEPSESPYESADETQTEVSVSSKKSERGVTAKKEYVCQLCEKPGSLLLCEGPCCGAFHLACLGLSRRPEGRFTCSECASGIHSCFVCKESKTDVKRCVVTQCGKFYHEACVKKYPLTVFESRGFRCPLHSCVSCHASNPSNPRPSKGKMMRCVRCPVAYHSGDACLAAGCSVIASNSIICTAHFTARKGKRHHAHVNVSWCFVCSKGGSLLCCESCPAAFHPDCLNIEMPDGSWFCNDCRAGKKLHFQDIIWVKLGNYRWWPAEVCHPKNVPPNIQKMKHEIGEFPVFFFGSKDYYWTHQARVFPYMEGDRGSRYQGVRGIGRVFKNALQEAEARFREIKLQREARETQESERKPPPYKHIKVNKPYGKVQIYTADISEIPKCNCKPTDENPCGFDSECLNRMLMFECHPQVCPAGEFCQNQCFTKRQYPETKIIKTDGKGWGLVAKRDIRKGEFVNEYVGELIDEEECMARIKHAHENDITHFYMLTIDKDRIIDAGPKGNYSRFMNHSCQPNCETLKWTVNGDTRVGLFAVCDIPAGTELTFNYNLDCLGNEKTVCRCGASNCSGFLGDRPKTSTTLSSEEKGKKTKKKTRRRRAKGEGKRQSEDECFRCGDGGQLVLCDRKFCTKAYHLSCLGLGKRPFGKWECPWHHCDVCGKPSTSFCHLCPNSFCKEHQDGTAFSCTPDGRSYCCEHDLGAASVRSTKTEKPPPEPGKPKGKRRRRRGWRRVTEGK

[7] = Toxicity in Swiss albino mouse assessed as clinical signs of toxicity at 50 mg/kg, ip administered for 8 hrs; assay type: organism-based; conditions: in vivo
Procedure, shortened: (§4)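 Three male Swiss albino mice received a single 50 mg/kg intraperitoneal dose as a solution in 5% NMP/45% propylene glycol/50% PEG-400 (v/v). Blood was drawn at 0.5, 2 and 8 h and plasma stored at −70 °C. Plasma levels were measured by LC–MS/MS (LLOQ 5.14 ng/mL), reported as mean ± SD of three mice; mice were watched for clinical signs.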

[8] = biological target: T2, Protein cereblon/Zinc finger protein Aiolos (Homo sapiens); assay: Protac activity at CRBN/IKZF3 in wild type HEK293FT cells assessed as induction of IKZF3 degradation at 0.5 to 10 uM incubated for 48 hrs by Western blot analysis; assay type: cell-based; conditions: dose 0.5-10 µM; procedure, shortened: as §2
[9] = Cmax in Swiss albino mouse at 50 mg/kg, ip by LC-MS/MS analysis; assay type: ADME, organism-based; set-up: dose 50 mg/kg, route ip; conditions: in vivo; procedure, shortened: as §4
[10] = biological target: T2, Protein cereblon/Zinc finger protein Aiolos (Homo sapiens); assay: Protac activity at CRBN/IKZF3 in human KMS-11 cells assessed as induction of IKZF3 degradation at 2.5 uM incubated for 72 hrs by Western blot analysis; assay type: cell-based; procedure, shortened: as §3
[11] = biological target: T1, Protein cereblon/Histone-lysine N-methyltransferase NSD2; assay: Protac activity at CRBN E3 ligase/ NSD2 PWWP1 domain (208 to 369 residues) in HEK293FT cells assessed as induction of NSD2 degradation incubated for 48 hrs by Western blot analysis; assay type: cell-based; procedure, shortened: as §1
[12] = biological target: T1, Protein cereblon/Histone-lysine N-methyltransferase NSD2; assay: Protac activity at CRBN E3 ligase/ NSD2 PWWP1 domain (208 to 369 residues) in HEK293FT cells assessed as induction of NSD2 degradation 5 uM by Western blot analysis; assay type: cell-based; conditions: time 0-72 hrs, TDE = time-dependent effect
Procedure, shortened: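 293FT cells were treated at 5 μM for 0, 12, 24, 36, 48 or 72 h. Lysates were made in 50 mM Tris-HCl pH 8.0, 150 mM NaCl, 1% NP-40, and NSD2 was immunoblotted with GAPDH as loading control.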

[13] = Tmax in Swiss albino mouse at 50 mg/kg, ip by LC-MS/MS analysis; assay type: ADME, organism-based; conditions: in vivo; procedure, shortened: as §4
KMS-11 = assay: Antiproliferative activity against human KMS-11 cells assessed as inhibition of cell growth at 2.5 uM incubated for 8 days by automated TC10 cell counter based analysis; assay type: functional; conditions: time 8.0 day
Procedure, shortened: (§5)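 KMS11 or H929 cells (RPMI 1640, 10% FBS) seeded at 0.5 million per well in triplicate, treated with 2.5 μM or DMSO for 8 days. Compound-containing medium replaced every 2 days; cells diluted periodically to stay below 1 × 10^6/mL. Viability given relative to DMSO control as mean ± SD (n = 3).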

[14] = Drug concentration in Swiss albino mouse plasma at 50 mg/kg, ip measured after 8 hrs by LC-MS/MS analysis; assay type: ADME, organism-based; procedure, shortened: as §4
NCI-H929 = assay: Antiproliferative activity against human NCI-H929 cells assessed as inhibition of cell growth at 2.5 uM incubated for 8 days by automated TC10 cell counter based analysis; assay type: functional; conditions: time 8.0 day; procedure, shortened: as §5
[15] = biological target: T3, Cereblon/Ikaros (Homo sapiens); assay: Protac activity at CRBN/IKZF1 in human NCI-H929 cells assessed as induction of IKZF1 degradation at 2.5 uM incubated for 72 hrs by Western blot analysis; assay type: cell-based; procedure, shortened: as §3
[16] = biological target: von Hippel-Lindau disease tumor suppressor/Histone-lysine N-methyltransferase NSD2 (Homo sapiens) (UniProt O96028+P40337); assay: Protac activity at VHL E3 ligase/ NSD2 PWWP1 domain (208 to 369 residues) in HEK293FT cells assessed as induction of NSD2 degradation at 2.5 to 10 uM incubated for 48 hrs by Western blot analysis; assay type: cell-based; conditions: dose 2.5-10 µM; procedure, shortened: as §1

O=C(CNc1cccc2c1C(=O)N(C1CCC(=O)NC1=O)C2=O)NCCCOc1ccc(NC(=O)c2ccc(CN(C(=O)c3ccc4c(c3)OCC(=O)N4)C3CC3)cc2)nc1 (stereo not drawn)
Activity [1]: Active | Activity [2]: Active | Emax [3]: > 82% | Activity [4]: Active | Activity [5]: Active | Kd [6]: 1100 nM | Activity [7]: Non-Toxic | Activity [8]: Active | Cmax [9]: 1350 nM | Activity [10]: Active | DC50 [11]: 5200 nM | Activity [12]: Tde | Tmax [13]: 30 min | inhibition (KMS-11): Active | concentration at 8 h [14]: 980 nM | inhibition (NCI-H929): Active | Activity [15]: Active

CN1C(=O)CCC(N2C(=O)c3cccc(NCC(=O)NCCCOc4ccc(NC(=O)c5ccc(CN(C(=O)c6ccc7c(c6)OCC(=O)N7)C6CC6)cc5)nc4)c3C2=O)C1=O (stereo not drawn)
Kd [6]: 900 nM

CC(C)N(Cc1ccc(C(=O)Nc2ccc(OCCCNC(=O)CNc3cccc4c3C(=O)N(C3CCC(=O)NC3=O)C4=O)cn2)cc1)C(=O)c1ccc2c(c1)OCC(=O)N2 (stereo not drawn)
Activity [4]: Active | Activity [5]: Active | Activity [10]: Active | Activity [15]: Active

Cc1ncsc1-c1ccc(CNC(=O)[C@@H]2C[C@@H](O)CN2C(=O)[C@@H](NC(=O)CCOCCOCCNC(=O)c2ccc(NC(=O)c3ccc(CN(C(=O)c4ccc5c(c4)OCC(=O)N5)C4CC4)cc3)cc2)C(C)(C)C)cc1
Activity [16]: Active
